Results reported in article PMC11315199 (Heliyon, 2024).

Experiments:
melanocytes = settings: 1 mM for 48 h; cited from earlier work
B16F10 cells = assay: Anti-melanogenesis activity on B16F10 murine melanomas; type: cell-based; settings: 20 μg/ml, 72 h
Procedure, shortened: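 B16F10 murine melanoma cells (ATCC; DMEM with 10 % FBS) are seeded in 6-well plates and held 24 h in a CO₂ incubator, then exposed to test compound for 72 h. Cells are washed with 1xPBS, dissolved in 10 % NaOH at 60 °C for 1 h, and melanin is read at 450 nm. % anti-melanogenesis = 100 − (Mt/Mc × 100) versus untreated control. Triplicate, three independent experiments; mean ± SD.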

human melanocytes = settings: doses between 1.25 and 10 μM; cited from earlier work
[1] = system: cultured human melanoma cells; settings: cited from earlier work
tyrosinase = settings: treating hyperpigmentation disorders; cited from earlier work

## O=C1O[C@H]([C@@H](O)CO)C([O-])=C1OP(=O)([O-])[O-].O=C1O[C@H]([C@@H](O)CO)C([O-])=C1OP(=O)([O-])[O-].[Mg+2].[Mg+2].[Mg+2] [MAP, Magnesium ascorbyl phosphate]
melanocytes
  cytotoxic or cell growth inhibiting effects: no noticeable cytotoxic or cell growth inhibiting effects

## O=c1cc(CO)occ1O [kojic acid]
B16F10 cells
  % Anti-melanogenesis: 44.54 ± 2.47%

## COc1cc(/C=C/C(=O)CC(=O)/C=C/c2ccc(O)c(OC)c2)ccc1O [CC, Curcumin]
Human melanocytes
  melanocyte viability: without affecting melanocyte viability

## OC[C@H]1O[C@H](Oc2ccc(O)cc2)[C@H](O)[C@@H](O)[C@@H]1O [AA, Alpha arbutin]
[1]; 0.25–0.5 mM
  melanin content and tyrosinase activity: decreased melanin content and tyrosinase activity in a dose-dependent manner
[1]; 0.25–1 mM
  cell proliferation: no effect on cell proliferation

## OC[C@H]1O[C@@H](Oc2ccc(O)cc2)[C@H](O)[C@@H](O)[C@@H]1O [arbutin]
tyrosinase
  pigmentation reduction: 43.5%

## CC(=O)Cc1cc(=O)c2c(C)cc(O)c([C@@H]3O[C@H](CO)[C@@H](O)[C@H](O)[C@H]3O)c2o1 [aloesin]
tyrosinase
  pigmentation reduction: 34%
